Measurements taken from ChEMBL document CHEMBL1137561 (J Med Chem, 2007).
pEC50, pKi: −log10 of the molar value.

Legend:
[1] = tested on: Human immunodeficiency virus 1; test: Antiviral activity against HIV1 with reverse transcriptase Y188L mutation in MT4 cells assessed as inhibition of viral induced cytopathic effect by MTT method; format: functional, organism-based; details: Human immunodeficiency virus 1, MT4
How it was run: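 MT-4 cells infected with the HIV-1 NNRTI-resistant mutant strain. Viable cells scored at day 5 post-infection by the MTT tetrazolium colorimetric method. Values are means ± SD from at least two experiments.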

[2] = tested on: Human immunodeficiency virus 1; test: Antiviral activity against HIV1 NL43 in MT4 cells assessed as inhibition of viral induced cytopathic effect after 5 days by MTT method; details: Human immunodeficiency virus 1, NL43, MT4, 120 h
[3] = Resistance index, Ratio of EC50 for drug-resistant HIV1 with RT Y181C mutation in MT4 cells to EC50 for HIV1 NL43 in MT4 cells
[4] = target: Human immunodeficiency virus type 1 reverse transcriptase (Human immunodeficiency virus 1, UniProt Q72547, V179D); test: Inhibition of HIV1 reverse transcriptase V179D mutant
[5] = target: Human immunodeficiency virus type 1 reverse transcriptase (Human immunodeficiency virus 1, UniProt Q72547, Y188L); test: Inhibition of HIV1 reverse transcriptase Y188L mutant
[6] = tested on: Human immunodeficiency virus 1; test: Antiviral activity against HIV1 with reverse transcriptase IRLL98 mutation in MT4 cells assessed as inhibition of viral induced cytopathic effect by MTT method; format: functional, organism-based
[7] = target: Human immunodeficiency virus type 1 reverse transcriptase (Human immunodeficiency virus 1, UniProt Q72547, L100I); test: Inhibition of HIV1 reverse transcriptase L100I mutant
[8] = target: Human immunodeficiency virus type 1 reverse transcriptase (Human immunodeficiency virus 1, UniProt Q72547); test: Inhibition of wild type HIV1 3B reverse transcriptase
[9] = tested on: Human immunodeficiency virus 1; test: Antiviral activity against HIV1 with reverse transcriptase K103N mutation in MT4 cells assessed as inhibition of viral induced cytopathic effect by MTT method; format: functional, organism-based; details: Human immunodeficiency virus 1, MT4
How it was run: (§1)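 MT-4 cells infected with the HIV-1 NNRTI-resistant mutant strain. Viable cells scored at day 5 post-infection by the MTT tetrazolium colorimetric method. […] Values are means ± SD from at least two experiments.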

[10] = target: Human immunodeficiency virus type 1 reverse transcriptase (Human immunodeficiency virus 1, UniProt Q72547, V106A); test: Inhibition of HIV1 reverse transcriptase V106A mutant
[11] = Resistance index, Ratio of EC50 for drug-resistant HIV1 with RT Y188L mutation in MT4 cells to EC50 for HIV1 NL43 in MT4 cells
[12] = Resistance index, Ratio of EC50 for drug-resistant HIV1 with RT K103N mutation in MT4 cells to EC50 for HIV1 NL43 in MT4 cells
[13] = Selectivity index, ratio of CC50 for MT4 cells to EC50 for HIV1 NL43 infected MT4 cells; format: functional
[14] = tested on: Human immunodeficiency virus 1; test: Antiviral activity against HIV1 with reverse transcriptase Y181C mutation in MT4 cells assessed as inhibition of viral induced cytopathic effect by MTT method; format: functional, organism-based; details: Human immunodeficiency virus 1, MT4; how it was run: as §1
[15] = Resistance index, Ratio of EC50 for drug-resistant HIV1 with RT IRLL98 mutation in MT4 cells to EC50 for HIV1 NL43 in MT4 cells
[16] = target: Human immunodeficiency virus type 1 reverse transcriptase (Human immunodeficiency virus 1, UniProt Q72547, K103N); test: Inhibition of HIV1 reverse transcriptase K103N mutant
[17] = Inhibition of HIV1 reverse transcriptase Y1811 mutant; design: species or system Human immunodeficiency virus 1
How it was run: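 Recombinant HIV-1 RT Y181I mutant, purified to >95%, 10 min preincubation with inhibitor. Radioactive nucleotide incorporation into poly(rA)/oligo(dT) 10:1 was followed at varied nucleotide substrate levels, sampling every 2 min for initial velocities. Inhibitor spanned 0.2–5 Ki. Ki came from Lineweaver-Burk and Dixon plots. Means ± SD of at least three experiments.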

[18] = tested on: Human immunodeficiency virus 1; test: Resistance index, ratio of Ki for HIV1 reverse transcriptase Y181I mutant to Ki for wild type HIV1 3B reverse transcriptase
How it was run: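 Initial velocities came from radioactive nucleotide incorporation into poly(rA)/oligo(dT) 10:1, sampled every 2 min. Inhibitor spanned 0.2–5 Ki, with Lineweaver-Burk and Dixon plots. Fold-resistance is Ki mutant / Ki wild type.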

[19] = Cytotoxicity against MT4 cells after 4 days by MTT method; format: cell-based; details: human
How it was run: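 Mock-infected (noninfected) MT-4 cells, run in parallel with the antiviral test. Viable cells read by the MTT tetrazolium colorimetric method. […] Means ± SD from at least two experiments. The top concentration was limited where compounds precipitated in the culture medium.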

[20] = tested on: Human immunodeficiency virus 1; test: Antiviral activity against HIV1 NL43 in MT4 cells assessed as inhibition of viral induced cytopathic effect after 4 days by MTT method; format: functional, organism-based
[21] = Human immunodeficiency virus 1, MT4

Compound | pEC50 [1] | pEC50 [2] | Ratio EC50 [3] | pKi [4] | pKi [5] | pEC50 [6, 21] | pKi [7] | pKi [8] | pEC50 [9] | pKi [10] | Ratio EC50 [11] | Ratio EC50 [12] | Ratio CC50/EC50 [13] | pEC50 [14] | Ratio EC50 [15] | pKi [16] | pKi [17] | Ratio Ki [18] | CC50 at 96 h [19] [nM] | further results
CCc1c(C(C)c2c(F)cccc2F)nc(N(C)C)[nH]c1=O (stereo unspecified) | 6.26 | 8.70 | 50 | 7.52 | 5.00 | 6.06 | 5.40 | 7.30 | 6.60 | 7.22 | 275 | 125 | >40500 | 7.00 | 440 | 5.70 | 5.30 | 100 | > 81000 | 
Cc1c(C(C)c2c(F)cccc2F)nc(N(C)C)[nH]c1=O (stereo unspecified) | 7.30 | 9.52 | 47 | 5.70 | 6.30 | 8.30 | 6.00 | 7.00 | 7.30 | 7.00 | 167 | 167 | >56667 | 7.85 | 17 | 6.30 | 5.40 | 40 | > 17000 | 
Cc1c(C(C)c2c(F)cccc2F)nc(N2CCSCC2)[nH]c1=O (stereo unspecified) | 6.07 |  | 10 | 7.70 | 5.40 |  | 5.30 | 7.22 | 5.91 | 7.52 | 287 | 413 | >23667 | 7.52 | 20 | 5.00 | < 4.70 |  | > 71000 | pEC50 [20]: 8.52; pEC50 ([6]; mt4): 7.22
